# RGS4 block – RGS4 inhibitors, primary screen, cell-based, HEK293 M3R inducible RGS4, calcium flux; Regulator of G-protein signaling 4 (Homo sapiens), P49798; Fluo-4 calcium flux; stronger effect = higher value; triggered by carbachol at its EC20; B-score at 10 µM; 310,000 tested, 0.45% active; AID 463165, 2010;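 active = B-score, a plate-corrected calcium signal, over three deviations above library mean, with baseline fluorescence within five deviations of library mean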;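 also: RGS4 expression induced by doxycycline in cells with stable M3 receptor; B-score is computed from the integrated fluorescence ratio over baseline after carbachol; higher B-score means a larger calcium signal and so more RGS4 inhibition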
# Target sequence (P49798 whole entry, looked up): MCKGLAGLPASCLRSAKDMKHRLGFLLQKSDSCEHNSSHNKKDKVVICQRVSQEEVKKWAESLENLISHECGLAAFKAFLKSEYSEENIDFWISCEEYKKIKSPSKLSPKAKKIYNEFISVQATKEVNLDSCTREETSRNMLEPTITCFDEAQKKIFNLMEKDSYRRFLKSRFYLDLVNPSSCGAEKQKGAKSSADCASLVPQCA
# MrgX1 antag – antagonists of human MrgX1 receptor, primary screen, HEK293 cells, Fluo-4 calcium flux; 310,000 tested, 1.3% active; AID 588676, 2011; B-score at 10 µM; BAM8-22 antagonism; stronger effect = lower value;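 active = calcium-response B-score plate-corrected more than 3 library SD below zero, starting fluorescence within 5 deviations, no agonist response on first addition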;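 also: peak minus trough fluorescence over baseline after final BAM8-22 challenge near maximal dose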
# RGS4 act – RGS4 potentiators or activators, primary screen, cell-based, HEK293 M3R inducible RGS4, calcium flux. carbachol calcium flux Fluo4; stronger effect = lower value. B-score at 10 µM. 310,000 tested, 0.92% active. AID 463111, 2010;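 active = B-score of the integrated calcium signal more than 4 SD below the library mean, with starting fluorescence not abnormally high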;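 also: negative B-score means reduced calcium response which marks RGS4 activation or potentiation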
#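 Test system: HEK293 cells with stable M3R and inducible RGS4; also added: carbachol at ECmax as muscarinic agonist stimulus; schedule: dye loading 30 min 37 °C, buffer rest 30 min RT; technique: kinetic calcium fluorescence imaging with Fluo4-AM dye, 2 µM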
# MrgX1 allo act – positive allosteric modulators of MrgX1, primary screen, HEK293 cells, Fluo-4 calcium flux | 310,000 tested, 0.63% active | B-score at 10 µM | FDSS; stronger effect = higher value | Mas-related G-protein coupled receptor member X1 (Homo sapiens), Q96LB2;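 active = plate-corrected calcium response at least 3 library SD above typical, normal starting fluorescence, not activating the receptor alone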;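 also: compound read alongside a low EC10 to EC30 dose of BAM8-22 agonist; peak minus trough fluorescence over baseline measured at the second addition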
# MrgX1 agonist – agonists of human MrgX1 receptor, primary screen, HEK293 cells, Fluo-4 calcium flux; 310,000 tested, 0.44% active; B-score at 10 µM; Mas-related G-protein coupled receptor member X1 (Homo sapiens), Q96LB2; Fluo-4 calcium fluorescence, agonist mode; stronger effect = higher value;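 active = calcium response B-score plate-corrected fluorescence ratio at least 3 library SD, with starting fluorescence B-score inside 5 SD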
#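 Assay system: MrgX1-expressing HEK293 cells / Amount: fifteen thousand cells per well / Doses: test compound in the initial addition of three / Timing: cells plated overnight, dye loaded 0.5 h 37 °C, 0.5 h room temperature / Technique: kinetic calcium dye fluorescence, Fluo-4 NW / Control set: positive and negative controls per plate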
# RGS4 inh valid – enhanced carbachol calcium response, M3R/RGS4 cells, RGS4 inhibitor project, cell-based, validation screen, HEK293 M3R/RGS4, calcium flux; calcium response, % at 10 µM; shares compounds with RGS4 block; carbachol calcium Fluo-4 fluorescence; carbachol added at its EC20; 0 = buffer wells, 100 = carbachol control; 1,700 tested, 65% active;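 active = duplicate-averaged calcium response above the buffer-only control mean plus 5 SD of those controls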;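 also: integrated fluorescence ratio F max minus min over baseline F0; higher response in RGS4-induced cells means RGS4 inhibition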
# RGS4 uninduced – carbachol calcium response in non-induced M3R cells, confirmation, counter-screen for RGS4 inhibitor project, cell-based, HEK293 M3R; shares compounds with RGS4 block; carbachol calcium Fluo-4; submaximal (EC20) carbachol stimulus; buffer wells 0%, carbachol control wells 100%; activity (percent), % at 10 µM; 1,900 tested, 20% active; call rule not given here;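 also: RGS4 induction absent so cells express M3R without RGS4; higher means more calcium signal and flags a non-specific hit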
# M3R basal Ca ctr – second RGS4 inhibitor counter-screen in uninduced cells lacking carbachol | shares compounds with RGS4 block | HEK293 M3R/RGS4 non-induced, Fluo-4 calcium, no carbachol; normalised: buffer wells 0%, carbachol wells 100% | calcium response (agonist-mode artifact), % at 10 µM | 1,900 tested, 22% active | AID 493001;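 active = duplicate-averaged calcium rise in uninduced cells above buffer wells' mean plus 5 SD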
# * = called active by the depositor; i = inactive; . = not tested or not shown. Compounds with a hit are over-represented: about 3.5% of the library has one in this group of screens.
SMILES,RGS4 block,MrgX1 antag,RGS4 act,MrgX1 allo act,MrgX1 agonist,RGS4 inh valid,RGS4 uninduced,M3R basal Ca ctr
O=C(CC1C(=O)NCCN1C(=O)Nc1ccc(F)cc1)Nc1cc(Cl)ccc1Cl (centres undefined),i,i,i,i,i,.,i,10%*
CN(C)C(=O)N(CCCN1CCOCC1)Cc1cccc2ccccc12,i,i,i,i,i,.,.,.
COCCCNC(=S)N(CCO)Cc1cc2cc3c(cc2[nH]c1=O)OCCO3,5.2*,i,i,i,i,i,i,i
O=C1C=C(c2ccccc2)CC(c2ccc(F)cc2)C1 (centres undefined),i,i,i,i,i,.,.,.
Cc1ccc(-c2ccnc3c(Br)c(C)nn23)cc1,i,i,i,i,i,i,i,i
COc1cccc(CNC(=O)CSCC(=O)Nc2ccc(C)cc2)c1,i,i,i,i,i,.,.,.
Nc1cccc(C(=O)OCC(=O)Nc2cccc3c2C(=O)c2ccccc2C3=O)c1,4.9*,i,i,i,i,5.0%*,i,14%*
Cc1cccc(N2CCN(c3ccc4cc(S(=O)(=O)N5CCCCC5)ccc4n3)CC2)c1C,i,i,i,i,i,.,.,.
CCOc1cc(/C=C2/C(=O)ON=C2C)ccc1OCc1ccccc1F,9.4*,i,-7*,i,i,i,i,94%*
O=C(CCN1CCOCC1)c1ccc2c(c1)OCCO2,21*,i,i,i,i,20%*,i,18%*
O=Cc1s/c(=N\S(=O)(=O)c2ccccc2)n(CCCCl)c1Cl,5.4*,.,i,.,.,9.0%*,i,20%*
CCN1C(=O)[C@H]2[C@@H](c3ccc(-c4ccc(Cl)c(Cl)c4)c(OC)c3)N[C@@](Cc3ccccc3)(C(=O)OC)[C@H]2C1=O,i,i,i,i,i,.,.,.
Cn1nc(C(F)(F)F)c2cc(C(=O)Nc3ccc(C(F)(F)F)cc3)sc21,i,i,i,i,i,.,.,.
COc1ccc(C(=O)Nc2ccccc2C(=O)Nc2ccncc2)cc1,i,i,i,i,i,.,.,.
Cn1nccc1C(=O)NC1CCCc2c1cnn2-c1cc(F)cc(F)c1 (centres undefined),i,i,i,i,i,.,.,.
CC(=O)Oc1ccc2ccccc2c1C(NC(=O)Cc1ccccc1)c1ccc(Cl)cc1 (centres undefined),i,-5.9*,i,i,i,.,i,i
COc1ccc(/C=C2/C(=O)ON=C2c2ccccc2)cc1OC,i,i,i,i,i,.,i,64%*
N#CC1=C2N=C(N)c3ccccc3N2C2=C(C(=O)CCC2)C1c1ccc(F)cc1 (centres undefined),i,i,i,i,i,.,i,i
CCC(OC(=O)c1cccs1)C(=O)NCc1ccc(C)cc1 (centres undefined),i,i,i,i,i,.,.,.
COc1ccccc1C(=O)Nc1nsc(-c2ccccc2)n1,i,i,i,i,i,.,.,.
CC(=O)C1=C(C)OC(N)=C(C#N)C1c1cccc([N+](=O)[O-])c1 (centres undefined),7.2*,i,i,i,i,i,i,i
CCOc1ccc(C(=O)CCN2CCCCCC2)cc1,11*,i,i,i,i,i,i,20%*
